The values below come from ChEMBL document CHEMBL1126740, “(S)- and (R)-8-(di-n-propylamino)-6,7,8,9-tetrahydro-3H-benz[e]indole-1-carbaldehyde: a new class of orally active 5-HT1A-receptor agonists” (J Med Chem, 1993).

Usually bioavailability stands for dose-corrected exposure relative to a reference, in per cent. Low values mean poor availability, high ones good availability. As usually defined, the Tmax is the time at which the peak concentration occurs. A word on the half-life: it is the time in which the quantity being followed falls by half. Usually ED50 stands for the midpoint of the dose-response relation. For orientation: Ki means a dissociation constant, usually derived from enzyme kinetics or from competition with a known ligand.

Series [1] can be described thus: Area under curve at 1 uM/dg administered intravenously. The series is classed as ADME. To be noted: iv. The essentials:
(§1)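 Male Sprague-Dawley rats (300 g) carrying arterial catheters, used 24 h after surgery; animals dosed orally were starved 18 h beforehand. Blood was sampled at intervals up to 12 h after dosing. Drug levels were measured by HPLC with fluorescence detection (ex 285, em 365) or by GC/MS, calibrated against spiked blank blood. AUC was taken from concentration-time curves; n = 4–6.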

Series [2] can be described thus: Area under curve at 20 uM/dg administered perorally. The format is ADME. To be noted: po. The essentials: as §1
Series [3] can be described thus: Maximum concentration of the drug at 1 umol/dg administered intravenously. Also noted: route intravenous. To be noted: in vivo, iv. The series is classed as ADME, organism-based. The essentials:
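Male Sprague-Dawley rats (300 g) with arterial catheters were dosed 24 h after surgery; orally dosed rats were starved 18 h beforehand. Blood was sampled at intervals up to 12 h and analysed by HPLC with fluorescence detection (ex 285, em 365) or by GC/MS. Cmax is in pmol/mL and tmax in min, mean ± SEM, n = 4–6.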

Series [4] is described as follows: Maximum concentration of the drug at 20 umol/dg administered perorally. The series is classed as ADME, organism-based. Also noted: route oral. To be noted: in vivo, po. The essentials:
(§2)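 Male Sprague-Dawley rats (300 g) with arterial catheters, used 24 h after surgery; rats dosed orally were starved 18 h. Drug was given po or iv. Blood (100–250 μL) was sampled at intervals up to 12 h and assayed by HPLC-fluorescence (ex 285, em 365) or GC/MS against spiked blank-blood standard curves. Cmax and tmax were taken from concentration–time curves; n = 4–6.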

A short description of series [5]: Bioavailability in rat. The format is ADME, organism-based. To be noted: in vivo. The procedure, abridged: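 Blood was drawn at intervals up to 12 h and assayed by HPLC-fluorescence or GC/MS against spiked blank-blood standards. F is the ratio of oral to intravenous areas under the blood concentration-time curves; n = 4–6.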
Series [6] is described as follows: Time taken to reach the maximum concentration of compound at 1 uM/dg administered intravenously. The format is ADME, organism-based. To be noted: in vivo, iv. The procedure, abridged:
as §2

Series [7] is described as follows: Half life of compound at 1 uM/dg administered intravenously. The series is classed as ADME, organism-based. To be noted: in vivo, iv. The essentials:
as §1

The species named for series [8] is Rattus norvegicus. Put plainly: Compound was tested for 5-HT behavioral response in reserpine pretreated rats; +5HT syndrome. The series is classed as functional, organism-based. The procedure, abridged:
(§3)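 Male Sprague-Dawley rats (200–300 g) were given reserpine 5 mg/kg sc 18 h before testing, then the test drug sc in the neck (n = 4). Motor activity was recorded by photocells for 30 min, with gross behaviour observed throughout. 5-HT syndrome: flat body posture, extended limbs, reciprocal forepaw treading. DA response: locomotion and stereotypies.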

Series [9] deals with Rattus norvegicus. The series can be described thus: In vivo evaluation for 5-HTP accumulation in the corpus striatum in male rats (po). The format is functional. The essentials: (§4)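 Male Sprague-Dawley rats were pretreated with reserpine 5 mg/kg sc 18 h before dosing. DOPA and 5-HTP in limbic system, striatum and hemispheres were measured by HPLC with electrochemical detection. Dose-response curves used 4–6 dose levels (n = 4) for each region; ED50 was estimated graphically. Partial responses are given as the maximal % reduction at the highest dose tested.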

Series [10] relates to Rattus norvegicus. Put plainly: In vivo evaluation for 5-HTP accumulation in the corpus striatum in male rats.(sc). The series is classed as functional. The essentials: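 Male Sprague-Dawley rats (200–300 g), reserpine-pretreated (5 mg/kg sc, 18 h before). Test drug was given sc in 4–6 doses (n = 4 per dose), with separate curves per brain area. 5-HTP in corpus striatum was measured by HPLC with electrochemical detection. ED50 was read from the dose–response curve.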

For series [11], the system named is Rattus norvegicus. Put plainly: In vivo evaluation for 5-HTP accumulation in the hemispheres in male rats (po). The series is classed as functional. The essentials: as §4
The subject of series [12] is Rattus norvegicus. The series can be described thus: In vivo evaluation for 5-HTP accumulation in the hemispheres in male rats (sc). The series is classed as functional. The procedure, abridged:
as §4

For series [13], the system named is Rattus norvegicus. The series can be described thus: In vivo evaluation for 5-HTP accumulation in the limbic system in male rats (po). The format is functional. The essentials:
as §4

The subject of series [14] is Rattus norvegicus. The series can be described thus: In vivo evaluation for 5-HTP accumulation in the limbic system in male rats (sc). The series is classed as functional. The procedure, abridged:
as §4

Series [15] relates to Rattus norvegicus. The series can be described thus: In vivo evaluation for DOPA accumulation in the corpus striatum in male rats at highest test dose of 45 uM/Kg; inactive. The series is classed as functional, organism-based. The procedure, abridged:
as §4

The subject of series [16] is Rattus norvegicus. The series can be described thus: In vivo evaluation for DOPA accumulation in the hemispheres in male rats at highest test dose of 45 uM/Kg; inactive. The format is functional, organism-based. The essentials: as §4
The test system of series [17] is Rattus norvegicus. The series can be described thus: In vivo evaluation for DOPA accumulation in the limbic system in male rats at highest test dose of 45 uM/Kg; inactive. The format is functional, organism-based. The procedure, abridged: as §4
Series [18] has as its system Rattus norvegicus. Put plainly: Maximal reduction in percent (Partial response) of DOPA accumulation rat corpus striatum at highest test dose of 61 uM/Kg (po). The series is classed as functional. The procedure, abridged:
as §4

Series [19] deals with Rattus norvegicus. The series can be described thus: Maximal reduction in percent (Partial response) of DOPA accumulation rat hemispheres at highest test dose of 61 uM/Kg (po); Inactive. The series is classed as functional, organism-based. The essentials:
as §4

The test system of series [20] is Rattus norvegicus. Put plainly: Maximal reduction in percent (Partial response) of DOPA accumulation rat limbic system at highest test dose of 61 uM/Kg (po). The series is classed as functional.
Series [21] has as its target D(2) dopamine receptor (Rattus norvegicus, UniProt P61169). The series can be described thus: Displacement of [3H]spiperone from dopamine receptor D2. The essentials:
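Rat striatal membranes in 50 mM potassium phosphate buffer (3 mg original tissue) incubated with 0.5 nM [3H]spiperone for 10 min at 37 °C. Nonspecific binding was defined with 10 μM 6,7-ADTN. Ki was calculated by Cheng–Prusoff; triplicates, 3–7 experiments.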
(In general: Displacement assays read how much labelled ligand stays bound in the presence of the test substance.)

Series [22] is filed under the species Rattus norvegicus. Put plainly: Compound was tested for 5HT, Dopamine agonist mediated response in reserpine pretreated rats; mix DA, 5-HT syndrome. The format is functional, organism-based. The procedure, abridged:
as §3

Series [23] relates to Rattus norvegicus. The series can be described thus: In vivo evaluation for 5-HTP accumulation in the corpus striatum in male rats (sc). The series is classed as functional. The procedure, abridged:
as §4

In series [24] the test system is Rattus norvegicus. The series can be described thus: In vivo evaluation for DOPA accumulation in the limbic system in male rats (sc). The series is classed as functional. The procedure, abridged:
as §4

The subject of series [25] is Rattus norvegicus. Put plainly: Maximal reduction in percent (Partial response) of DOPA accumulation rat lhemispheres at highest test dose of 12.5 umol/kg (sc). The format is functional. The procedure, abridged:
as §4

For series [26], the system named is Rattus norvegicus. Put plainly: In vivo evaluation for DOPA accumulation in the corpus striatum in male rats (sc). The format is functional. The procedure, abridged: as §4
Series [27] concerns the target T1, 5-hydroxytryptamine receptor 1A (Rattus norvegicus, UniProt P19327).
T1 sequence (P19327 whole entry): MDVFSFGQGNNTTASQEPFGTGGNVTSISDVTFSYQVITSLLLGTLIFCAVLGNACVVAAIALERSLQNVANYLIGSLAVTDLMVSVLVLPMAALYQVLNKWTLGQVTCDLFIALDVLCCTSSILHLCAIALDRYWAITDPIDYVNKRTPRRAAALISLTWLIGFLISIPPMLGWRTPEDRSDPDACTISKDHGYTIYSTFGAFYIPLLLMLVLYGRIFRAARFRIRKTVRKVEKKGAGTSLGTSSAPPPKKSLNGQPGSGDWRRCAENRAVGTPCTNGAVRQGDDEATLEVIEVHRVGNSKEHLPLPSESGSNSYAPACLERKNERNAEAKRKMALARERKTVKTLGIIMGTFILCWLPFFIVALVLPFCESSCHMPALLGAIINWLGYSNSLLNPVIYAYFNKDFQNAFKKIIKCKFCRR
The series can be described thus: In vitro binding affinity against 5-hydroxytryptamine 1A receptor using [3H]8-OH-DPAT. The procedure, abridged: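 Rat whole-brain membranes (brainstem and cerebellum removed) in 50 mM Tris pH 8.0 containing NaCl, CaCl2, MgCl2 and 10 μM pargyline, 10 mg tissue per tube. Nonspecific binding was defined with 10 μM 5-HT. IC50 was taken by semi-log linear regression and Ki by Cheng–Prusoff; triplicates.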

The subject of series [28] is Rattus norvegicus. Put plainly: In vivo evaluation for DOPA accumulation in the hemispheres in male rats at highest dose tested at 50 uM/Kg; inactive. The series is classed as functional, organism-based. The essentials: as §4
Series [29] deals with Rattus norvegicus. The series can be described thus: Maximal reduction in percent (Partial response) of 5-HTP accumulation rat hemispheres at highest test dose of 50 uM/Kg (sc). The series is classed as functional. The essentials: as §4
Series [30] concerns Rattus norvegicus. The series can be described thus: Maximal reduction in percent (Partial response) of DOPA accumulation rat corpus striatum at highest test dose of 50 uM/Kg (sc). The series is classed as functional. The essentials:
as §4

Series [31] has as its system Rattus norvegicus. Put plainly: Maximal reduction in percent (Partial response) of DOPA accumulation rat limbic system at highest test dose of 50 uM/Kg (sc). The format is functional.

Activity calls are given as the source filed them. No cut-off for these calls is given here.

Chain of D(2) dopamine receptor (P61169 whole entry): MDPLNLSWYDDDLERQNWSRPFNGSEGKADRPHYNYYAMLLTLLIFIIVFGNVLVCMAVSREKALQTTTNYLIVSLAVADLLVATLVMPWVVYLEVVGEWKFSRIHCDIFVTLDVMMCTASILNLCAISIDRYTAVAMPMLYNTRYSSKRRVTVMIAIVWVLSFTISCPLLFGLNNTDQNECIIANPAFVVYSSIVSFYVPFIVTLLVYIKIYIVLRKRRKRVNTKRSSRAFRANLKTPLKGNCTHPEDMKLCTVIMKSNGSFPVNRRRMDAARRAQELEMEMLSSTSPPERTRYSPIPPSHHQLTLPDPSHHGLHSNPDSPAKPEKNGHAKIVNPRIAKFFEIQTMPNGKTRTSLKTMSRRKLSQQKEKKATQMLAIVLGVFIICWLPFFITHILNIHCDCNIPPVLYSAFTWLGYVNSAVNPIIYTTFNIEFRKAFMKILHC

On to `CCCN(CCC)C1CCc2cccc(O)c2C1` (racemic) [8-OH-DPAT], for which the AUC in series [1] was determined as 213 pM/h/g; in series [2], 104 pM/h/g. The Cmax in series [3] is 344 pM ml-1; in series [4], 63 pM ml-1. In series [5], this compound returned a bioavailability of 2.4%. In addition, the time to peak (Tmax) at 1 µM in series [6] was 3 min. Also, in series [7], the half-life was 72 min. Also, the Behavioral response result in series [8] is “Active”. For the same compound, the ED50 in series [9] came to 7.9 µmol/kg; in series [10], 0.052 µmol/kg; in [11], 7.9 µmol/kg; in [12], 0.063 µmol/kg; in [13] it was 3 µmol/kg; in series [14], 0.052 µmol/kg. In addition, the ED50 entry in series [15], in series [16] and in series [17] was “inactive” throughout. Further, the Reduction in [18] stood at 43%; in [20] it was 35%. The Reduction result in series [19] was “inactive”. This compound also returned an inhibition constant (Ki) in [21] of 1360 nM.
In the case of `CCCN(CCC)C1CCc2ccc3[nH]ccc3c2C1` (racemic), the Behavioral response result in series [22] was “Active”. Further, the 50% effective dose (ED50) in series [23] worked out at 0.08 µmol/kg; in series [12] it was 0.11 µmol/kg; in [14], 0.1 µmol/kg; in [24] it was 0.18 µmol/kg; in series [26], 0.28 µmol/kg. Moreover, the Reduction in series [25] is recorded as 22%. Further, the Ki in series [21] turned out to be 156 nM.
Turning to `CCCN(CCC)C1CCc2cc3cc[nH]c3cc2C1` (stereo unspecified), the Ki in [27] was determined as 570 nM; in series [21], 350 nM. The Behavioral response result in [22] was “Active”. The ED50 result in series [28] was “inactive”. The results for the Reduction in [29], in [30] and in series [31] were 35%, 51% and 30%, respectively.
